From ChEMBL document CHEMBL2429848, “Proanthocyanidins from Spenceria ramalana and their effects on AGE formation in vitro and hyaloid-retinal vessel dilation in larval zebrafish in vivo” (J Nat Prod, 2013)
Activity calls are given as the source filed them. The calls are words filed in the database; no cut-off is given here.

Key:
[1] = species on record: Danio rerio; test: Antidiabetic retinopathic activity in zebrafish flk:EGFP transgenic embryo assessed as reduction of high glucose-induced dilation of hyaloidretinal vessels at 10 to 20 uM treated 1 day post fertilization to 6 days post fertilization; assay type: functional, organism-based
Method in brief: (§1)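 flk:EGFP transgenic embryos, five per well, were kept from 1 dpf in egg water with 30 mM glucose plus compound (10 or 20 μM) until 6 dpf. They were then fixed in 4% PFA, and lenses were isolated with the optic disc up and imaged by fluorescence. Diameters were taken in 3–4 main branches up to the first sub-branch. Percentage inhibition = [1 − (Tn − Cav)/(HGav − Cav)] × 100, from three independent experiments.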

[2] = Antiglycation activity assessed as inhibition of advanced glycation end product formation after 7 days by spectrofluorometric analysis; assay type: physicochemical
Method in brief: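 Bovine serum albumin (10 mg/mL) in 50 mM phosphate buffer pH 7.4 with 0.02% sodium azide was mixed with 0.2 M fructose/glucose solution and serially diluted compound, with aminoguanidine as positive control. Samples were incubated 7 days at 37 °C and fluorescence read at ex 350/em 450 nm, in triplicate. IC50 came from least-squares regression of log concentration against remaining activity.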

[3] = species on record: Danio rerio; test: Antidiabetic retinopathic activity in zebrafish flk:EGFP transgenic embryo assessed as reduction of high glucose-induced dilation of hyaloidretinal vessels at 20 uM treated 1 day postfertilization to 6 days postfertilization relative to control; assay type: functional; set-up: scale not given: the % may be the effect or the level left; method in brief: as §1
[4] = species on record: Danio rerio; test: Toxicity in zebrafish flk:EGFP transgenic embryo at 10 to 20 uM treated 1 day post fertilization to 6 days post fertilization; assay type: organism-based; conditions: in vivo
[5] = species on record: Danio rerio; test: Antidiabetic retinopathic activity in zebrafish flk:EGFP transgenic embryo assessed as reduction of high glucose-induced dilation of hyaloidretinal vessels at 10 uM treated 1 day postfertilization to 6 days postfertilization relative to control; assay type: functional; set-up: scale not given: the % may be the effect or the level left; method in brief: as §1

SMILES | IC50 [2] [µM] | Activity [1] | Activity [3] [%] | Activity [4] | Activity [5] [%]
Oc1cc(O)c2c(c1)O[C@H](c1ccc(O)c(O)c1)[C@H](O)C2 [(-)-EPICATECHIN] | 13.6 | – | – | – | –
O=C(O[C@@H]1Cc2c(O)cc(O)cc2O[C@@H]1c1ccc(O)c(O)c1)c1cc(O)c(O)c(O)c1 [EPICATECHIN GALLATE] | 15.1 | – | – | – | –
N=C(N)NN [PIMAGEDINE] | 966 | – | – | – | –
OC[C@H]1O[C@@H](O[C@@H]2Cc3c(O)cc4c(c3O[C@H]2c2ccc(O)cc2)[C@@H]2c3c(O)cc(O)cc3O[C@](c3ccc(O)cc3)(O4)[C@H]2O)[C@H](O)[C@@H](O)[C@@H]1O | 32.1 | Active | – | – | –

Now from value to molecule, other results behind:

IC50 [2] [µM] | SMILES | Activity [1] | Activity [3] [%] | Activity [4] | Activity [5] [%]
33.5 | Oc1ccc([C@H]2Oc3c(c(O)cc4c3[C@@H]3c5c(O)cc(O)cc5O[C@](c5ccc(O)cc5)(O4)[C@H]3O)C[C@@H]2O)cc1 | Active | – | – | –
34.7 | Oc1ccc([C@@H]2Oc3c(c(O)cc4c3[C@@H]3c5c(O)cc(O)cc5O[C@](c5ccc(O)cc5)(O4)[C@H]3O)C[C@H]2O)cc1 | Active | – | – | –
14.1 | Oc1ccc([C@@]23Oc4cc(O)cc(O)c4[C@@H](c4c(cc(O)c5c4O[C@H](c4ccc(O)c(O)c4)[C@@H](O)C5)O2)[C@@H]3O)cc1 | – | 104 | – | –
39.8 | Oc1ccc([C@@H]2Oc3c(c(O)cc4c3[C@@H]3c5c(O)cc6c(c5O[C@](c5ccc(O)cc5)(O4)[C@H]3O)[C@@H]3c4c(O)cc(O)cc4O[C@](c4ccc(O)cc4)(O6)[C@H]3O)C[C@H]2O)cc1 | Active | – | – | –
17.4 | Oc1ccc([C@@H]2Oc3c(c(O)cc4c3[C@@H]3c5c(O)cc6c(c5O[C@](c5ccc(O)c(O)c5)(O4)[C@H]3O)[C@@H]3c4c(O)cc(O)cc4O[C@](c4ccc(O)cc4)(O6)[C@H]3O)C[C@H]2O)cc1 | – | 164.1 | Non-toxic | 157.7
